Drawing on ChEMBL document CHEMBL1124326, “Synthesis and P-388 antitumor properties of the four diastereomeric 1-hydroxy-3,4-diaminocyclohexane-Cl2PtII complexes” (J Med Chem, 1989), this text covers MST and T/C for two substances.

“And” between values parts separate entries of the source, which are not always exact repeats. Equal entries are not always repeated.

Holding throughout (format): functional, organism-based
For experiment [1], the system named is Mus musculus. Briefly: Antineoplastic activity in P-388-tumor cell infected CDF1 mice, administered intraperitoneally at a dose (6 mg/kg), calculated as Median survival time (MST). In outline: (§1)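 P-388 leukaemia cells (1 × 10^6 per animal) implanted into the peritoneal cavity of CDF1 recipient mice. Drug reconstituted in 0.3% Klucel and given ip on a day 1 schedule. Survival checked daily for at least 30 days; survival time expressed as percent treated/control (T/C).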

Experiment [2] has as its system Mus musculus. Briefly: Antineoplastic activity in P-388-tumor cell infected CDF1 mice, administered intraperitoneally at a dose (3mg/kg), calculated as Median survival time (MST). In outline: as §1
Experiment [3] has as its system Mus musculus. Briefly: Antineoplastic activity in P-388-tumor cell infected CDF1 mice, administered intraperitoneally at a dose (1.5 mg/kg), calculated as Median survival time (MST). Summed up: as §1
Experiment [4] has as its system Mus musculus. As to the kind of experiment: Antineoplastic activity in P-388-infected CDF1 mice, administered intraperitoneally at a dose (1.5 mg/kg), calculated as Percent treated /control (T/C). Summed up: as §1
The subject of experiment [5] is Mus musculus. Briefly: Antineoplastic activity in P-388-infected CDF1 mice, administered intraperitoneally at a dose (6 mg/kg), calculated as Percent treated /control (T/C). In outline: as §1
Experiment [6] deals with Mus musculus. Briefly: Antineoplastic activity in P-388-infected CDF1 mice, administered intraperitoneally at a dose (3mg/kg), calculated as Percent treated /control (T/C). In outline:
as §1

The test system of experiment [7] is Mus musculus. Briefly: Antineoplastic activity in P-388-infected CDF1 mice, administered intraperitoneally at a dose (10 mg/kg), calculated as Percent treated /control (T/C). Summed up: as §1
The test system of experiment [8] is Mus musculus. As to the kind of experiment: Antineoplastic activity in P-388-tumor cell infected CDF1 mice, administered intraperitoneally at a dose (10 mg/kg), calculated as Median survival time (MST). Summed up: as §1

Broadly, the T/C is the ratio of treated to control. CISPLATIN: the figures for the MST in experiment [1], in experiment [2] and in experiment [3] were 24.5 days, 18.5 days and 15.5 days, respectively. Also, the T/C is 158% in experiment [4], 249% in experiment [5] and 188% in experiment [6].

Regarding “1-Hydroxy-3,4-diaminocyclohexane-Cl2-Platinum II Complex”, the T/C in experiment [7] is 161% and 141%. Moreover, in experiment [8], the MST was 15.8 days and 13.8 days.
